The values below come from ChEMBL document CHEMBL5329171, “First-in-class small molecule inhibitors of ICOS/ICOSL interaction as a novel class of immunomodulators” (RSC Med Chem, 2023).

Data set [1] deals with T1, ICOS-ICOSL (Homo sapiens, UniProt O75144+Q9Y6W8).
T1 sequence (O75144 whole entry): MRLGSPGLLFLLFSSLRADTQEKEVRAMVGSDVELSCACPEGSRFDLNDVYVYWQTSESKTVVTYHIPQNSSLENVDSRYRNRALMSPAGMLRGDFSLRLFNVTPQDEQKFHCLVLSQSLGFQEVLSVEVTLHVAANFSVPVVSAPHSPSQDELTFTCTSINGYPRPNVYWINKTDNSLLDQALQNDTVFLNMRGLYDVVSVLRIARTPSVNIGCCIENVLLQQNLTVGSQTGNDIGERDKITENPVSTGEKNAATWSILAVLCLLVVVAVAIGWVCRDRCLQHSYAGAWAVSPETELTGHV
T1 sequence (Q9Y6W8 whole entry): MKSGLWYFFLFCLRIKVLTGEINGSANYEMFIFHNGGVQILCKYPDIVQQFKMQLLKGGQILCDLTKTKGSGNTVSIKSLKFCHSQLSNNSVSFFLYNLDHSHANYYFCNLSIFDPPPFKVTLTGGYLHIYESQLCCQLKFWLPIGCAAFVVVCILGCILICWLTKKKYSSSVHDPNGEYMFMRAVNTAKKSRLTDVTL
Put plainly: Inhibition of C-terminal IgG1 Fc region fused human ICOS extracellular domain (1 to 141 residues)/C-terminal polyhistidine tagged human ICOSL extracellular domain (1 to 258 residues) interaction incubated for 1 hr by TR-FRET assay. Type of data set: protein assay. The method in brief: (§1)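 Fc-tagged human ICOS and His-tagged ICOSL, 10 nM each final, with Tb cryptate anti-His mAb (1 nM) donor and XL665 anti-human Ab (10 nM) acceptor. Compounds in DMSO (0.1%)/PBS pH 7.4, 1 h at room temperature. Read 665/620 nm ratio ×100 with 340 nm excitation. Percent inhibition scaled 0% (DMSO) to 100% (1 μM anti-ICOS mAb). Triplicate, single run. Single-dose screen at 50 μM final; IC50 from dose–response.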
A general note: Time-resolved FRET reads energy transfer from a long-lived donor to a nearby acceptor.

The nature of data set [2]: Stability in simulated gastric fluid at pH 1.6. The data set is classed as ADME. The note with it: simulated gi fluid.
Data set [3] in a line: Stability in simulated intestinal fluid at pH 6.5. The data set is classed as ADME. Conditions: simulated gi fluid.
Data set [4] in a line: Metabolic stability in rat liver microsomes. The data set is classed as ADME, Microsome. On the technique in general: Liver microsomes are vesicles of endoplasmic reticulum, rich in cytochrome P450 enzymes.
Data set [5] can be described thus: Metabolic stability in human plasma measured at 120 mins. The data set is classed as ADME, cell-free. Conditions: 2 h.
The target of data set [6] is T2, ICOS-ICOSL (Homo sapiens) (UniProt O75144+Q9Y6W8). Briefly: Inhibition of human ICOS expressed in Jurkat T cells coexpressing TCR/CD3 and NanoLuc luciferase reporter/ICOSL (unknown origin) expressed in CHO-K1 cells interaction assessed as reduction in luminescence. Type of data set: cell-based. The note with it: dose 5-20 µM. The gist of the method:
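Commercial blockade kit, run per manufacturer's protocol. ICOS effector Jurkat cells (NanoLuc reporter) co-cultured with ICOSL/CHO-K1 cells carrying a TCR/CD3 activator. Compound tested at 5, 10 and 20 μM; anti-ICOS mAb (100 nM) as positive control. Luminescence compared with untreated control. Triplicate, single run.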
On the technique in general: A reporter such as luciferase makes a cellular process visible.

For another data set, the system named is HEL 299. Briefly: Cytotoxicity against human HEL 299 cells. The data set is classed as toxicity, cell-based.
In data set [7] the target is T2, ICOS-ICOSL (Homo sapiens). Briefly: Inhibition of C-terminal IgG1 Fc region fused human ICOS extracellular domain (1 to 141 residues)/C-terminal polyhistidine tagged human ICOSL extracellular domain (1 to 258 residues) interaction assessed as reduction in FRET signal at 50 uM incubated for 1 hr by TR-FRET assay relative to control. The data set is classed as protein assay. The method in brief:
as §1

Data set [8] deals with T1, ICOS-ICOSL. Briefly: Inhibition of ICOS (unknown origin)/C-terminal IgG1 FC region fused human ICOSL interaction by ELISA. Type of data set: protein assay. The method in brief: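 Commercial ICOS/ICOSL ELISA kit, run per manufacturer's protocol. Anti-ICOS antagonist mAb as positive control. Triplicate, single run.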

Take `O=C(Nc1cc(Cl)cc2c1[nH]c1cnccc12)c1ccccn1`: the IC50 at ICOS-ICOSL [1] was determined as 28.6 µM.
Same read-out and setting: the figure for `O=C(Nc1cc(Cl)cc2c1[nH]c1cnc(NCc3ccccc3)cc12)c1ccccn1` is 15.5 µM.
`O=C(Nc1cc(Cl)cc2c1[nH]c1cnc(NCc3ccccc3)cc12)c1cccnc1`: the Stability result in data set [2], in data set [3], in data set [4] and in data set [5] was “Stable” throughout. Besides, in data set [6], the inhibition result is “Dose-Dependent Effect”. In addition, inhibition on ICOS-ICOSL [1] was half-maximal at 4.68 µM (IC50). In the data set with HEL 299, the Activity entry is recorded as “Non-Toxic”.
On to `COc1ccc(C(=O)Nc2cc(Cl)cc3c2[nH]c2cnccc23)cc1`, for which the IC50 on ICOS-ICOSL [1] turned out to be 49.3 µM.
`O=C(Nc1cc(Cl)cc2c1[nH]c1cnccc12)c1ccccc1` yielded an IC50 against ICOS-ICOSL [1] of more than 50 µM.
`O=C(Nc1ccc(Cl)cc1)c1c(O)ccc2c1[nH]c1ccccc12` gave an IC50 against ICOS-ICOSL [1] of more than 50 µM.
In the case of `O=C(Cc1ccccn1)Nc1cc(Cl)cc2c1[nH]c1cnccc12`, at ICOS-ICOSL [1], the IC50 stood at 37.1 µM.
The same measure, in the same setting: the figure for `O=C(Nc1ccc(Cl)cc1)c1cc2c(cc1O)[nH]c1ccccc12` is more than 50 µM; for `COc1c(Cl)cc2c([nH]c3cnccc32)c1NC(=O)c1cncnc1C` it is 5.65 µM.
In the case of `COc1c(Cl)cc2c([nH]c3cnccc32)c1NC(=O)c1cccnc1C`, the inhibition in data set [7] was more than 90%. Also, the concentration for half-maximal inhibition (IC50) against ICOS-ICOSL [8] turned out to be 10.3 µM; against ICOS-ICOSL [1], 12.2 µM.
`O=C(Nc1cc(Cl)cc2c1[nH]c1cnc(NCc3ccccc3)cc12)c1ccncc1` showed an IC50 at ICOS-ICOSL [1] of 18.4 µM.
For the compound `CC1(C)CN[C@@H](C(=O)Nc2cc(Cl)cc3c2[nH]c2cnccc23)CO1`, the IC50 against ICOS-ICOSL [1] is 11.1 µM.
Still for that read-out and setting: as for `COc1cccc(C(=O)Nc2cc(Cl)cc3c2[nH]c2cnccc23)c1`, the figure is 36.7 µM.
The compound `O=C(Nc1cc(Cl)cc2c1[nH]c1cnccc12)c1ccncc1` showed a concentration for half-maximal inhibition (IC50) on ICOS-ICOSL [1] of 31 µM.
The same measure, in the same setting: the figure for `CCOc1ccc(-c2nc(C(=O)Nc3ccccc3Cl)cc3c2[nH]c2ccccc23)cc1OC` is more than 50 µM; for `COc1ccccc1C(=O)Nc1cc(Cl)cc2c1[nH]c1cnccc12` it is 43.7 µM; for `O=C(Nc1cc(Cl)cc2c1[nH]c1cnccc12)c1cccnc1` it is 13.9 µM.

What is called IC50 is the concentration that inhibits the measured activity by half. Read a low IC50 as higher potency. In general, inhibition refers to the drop in the measured response relative to a control, in per cent.
